Data reported in ChEMBL document CHEMBL3244161, “Azabicycloalkanes as analgetics. 3. Structure-activity relationships of 1-phenyl-6-azabicyclo[3.2.1]octanes and absolute stereochemistry of (+)-1-(3-hydroxyphenyl)-6-methyl-6-azabicyclo[3.2.1]octane and its 7-endo-methyl derivative” (J Med Chem, 1977).
Active and inactive are the calls of the source. The calls are words filed in the database; no cut-off is given here.

Key:
Mus musculus [1] = experiment: Analgesic activity in mouse assessed as inhibition of AcOH-induced writhing up to 22.5 mg/kg, sc; assay type: functional, organism-based; set-up: dose 22.5 mg/kg
Mus musculus [2] = experiment: Analgesic activity in sc dosed mouse by hot-plate method; assay type: functional; conditions: Mus musculus, sc; read-out: ED50
[3] = Acute toxicity in sc dosed mouse; assay type: organism-based; conditions: in vivo
Oryctolagus cuniculus [4] = experiment: Narcotic antagonist activity in rabbit assessed as inhibition of morphine-induced respiratory depression at 5 mg/kg, iv; assay type: functional
Method in brief: (§1)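 Rabbits given test compound iv; read-out is antagonism of morphine-induced respiratory depression; expressed as AD50 in mg/kg or as % antagonism at a fixed dose.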

Rhesus monkey [5] = experiment: Narcotic antagonist activity in morphine-dependent rhesus monkey assessed as mild to moderate abstinence at 5 to 20 mg/kg; assay type: functional, organism-based; conditions: Macaca mulatta
Method in brief: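 Compound given to nonwithdrawn morphine-dependent monkeys; scored as precipitation of abstinence syndrome, with severity graded from mild to severe over the stated dose range.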

Rhesus monkey [6] = experiment: Suppression of abstinence syndrome in morphine-dependent rhesus monkey at 10 mg/kg; assay type: functional, organism-based; set-up: dose 10 mg/kg; conditions: Macaca mulatta
Oryctolagus cuniculus [7] = experiment: Narcotic antagonist activity in iv dosed rabbit assessed as inhibition of morphine-induced respiratory depression; assay type: functional; method in brief: as §1
Mus musculus [8] = experiment: Analgesic activity in sc dosed mouse assessed as inhibition of AcOH-induced writhing; assay type: functional
Mus musculus [9] = experiment: Analgesic activity in mouse assessed as inhibition of AcOH-induced writhing up to 10 mg/kg, sc; assay type: functional, organism-based; set-up: dose 10 mg/kg
[10] = Mus musculus, sc, read-out: ED50

Row | SMILES | Activity (Mus musculus [1]) | LD50 [3] | ED50 (Mus musculus [8]; [10]) | further results
1 | CN1C[C@@]2(c3cccc(O)c3)CCC[C@@H]1C2 | inactive | 156 mg/kg | – | ED50 (Mus musculus [2]): 20 mg/kg; inhibition in vivo at 5 mg/kg (Oryctolagus cuniculus [4]): 41%; Activity (Rhesus monkey [5]): Active; Activity (Rhesus monkey [6]): inactive
2 | C/C=C\N1CC[C@]23CCCC[C@H]2[C@H]1Cc1ccc(O)cc13.Cl | – | – | – | AD50 (Oryctolagus cuniculus [7]): 0.014 mg/kg
3 | Br.CC1N(C)C2CCCC1(c1cc(O)cc(O)c1)C2 (racemic) | inactive | > 100 mg/kg | – | –
4 | CN1CC2(c3ccccc3)CCCC1C2.Cl (racemic) | – | > 30 mg/kg | 22.8 mg/kg | –
5 | CC1N(C)C2CCCC1(c1ccccc1)C2.Cl (racemic) | – | > 30 mg/kg | 20 mg/kg | ED50 (Mus musculus [2]): 20 mg/kg; Activity (Rhesus monkey [6]): inactive
6 | COc1cccc(C23CCCC(C2)NC3)c1.O=C(O)C(=O)O (racemic) | inactive | > 100 mg/kg | – | –
7 | Br.COc1cccc(C23CCCC(C2)NC3C)c1 (racemic) | inactive | > 100 mg/kg | – | –
8 | Br.Oc1cccc(C23CCCC(C2)NC3)c1 (racemic) | inactive | > 100 mg/kg | – | –
9 | Br.CC1NC2CCCC1(c1cccc(O)c1)C2 (racemic) | inactive | > 100 mg/kg | – | –
10 | Br.COc1cccc(C23CCCC(C2)N(C)C3)c1 (racemic) | – | 31.2 mg/kg | 8.6 mg/kg | –
11 | Br.COc1cccc(C23CCCC(C2)N(C)C3C)c1 (racemic) | – | 25.9 mg/kg | 6.1 mg/kg | –
12 | Br.CCC1N(C)C2CCCC1(c1cccc(O)c1)C2 (racemic) | – | 59.8 mg/kg | 8.8 mg/kg | –
13 | Br.CC1N(C)C2CCCC1(c1ccccc1O)C2 (racemic) | inactive | > 100 mg/kg | – | –
14 | Br.CC1N(C)C2CCCC1(c1ccc(O)cc1)C2 (racemic) | inactive | > 100 mg/kg | – | –
15 | Br.CC1N(C)C2CCCC1(c1ccc(O)c(O)c1)C2 (racemic) | – | > 10 mg/kg | – | Activity (Mus musculus [9]): inactive
16 | CN1CC2(c3cc(O)cc(O)c3)CCCC1C2 (racemic) | inactive | > 225 mg/kg | – | –

Row | SMILES | Activity (Mus musculus [1]) | LD50 [3] | ED50 (Mus musculus [8]; [10]) | further results
17 | CC(=O)Oc1cccc(C23CCCC(C2)N(C)C3C)c1.Cl (racemic) | – | 123 mg/kg | – | ED50 (Mus musculus [8]): 2.9 mg/kg; ED50 (Mus musculus [2]): 3.5 mg/kg
18 | Br.CCC1N(C)C2CCCC1(c1cccc(OC(C)=O)c1)C2 (racemic) | – | 55.1 mg/kg | 10.1 mg/kg | ED50 (Mus musculus [2]): 9.9 mg/kg
19 | Br.CCC(=O)Oc1cccc(C23CCCC(C2)N(C)C3C)c1 (racemic) | – | 114 mg/kg | 2.3 mg/kg | ED50 (Mus musculus [2]): 9.9 mg/kg
20 | Br.CCCCCC(=O)Oc1cccc(C23CCCC(C2)N(C)C3C)c1 (racemic) | – | 156 mg/kg | 12.3 mg/kg | –
21 | Br.CC1N(C)C2CCCC1(c1cccc(OC(=O)c3ccccc3)c1)C2 (racemic) | – | 156 mg/kg | 5.7 mg/kg | –
22 | Br.CC1N(C)C2CCCC1(c1cccc(OC(=O)c3cccnc3)c1)C2 (racemic) | – | 184 mg/kg | 5.5 mg/kg | –
23 | O=C(O)C(=O)O.c1ccc(C23CCCC(C2)N(CC2CC2)C3)cc1 (racemic) | inactive | > 30 mg/kg | – | inhibition in vivo at 5 mg/kg (Oryctolagus cuniculus [4]): 41%
24 | C=CCN1CC2(c3ccccc3)CCCC1C2.O=C(O)C(=O)O (racemic) | inactive | > 100 mg/kg | – | AD50 (Oryctolagus cuniculus [7]): 2.2 mg/kg
25 | O=C(O)C(=O)O.c1ccc(CCN2CC3(c4ccccc4)CCCC2C3)cc1 (racemic) | inactive | > 100 mg/kg | – | –
26 | Cl.O=C(CCN1CC2(c3ccccc3)CCCC1C2)c1ccccc1 (racemic) | inactive | > 100 mg/kg | – | –
27 | Cl.O=C(CCCN1CC2(c3ccccc3)CCCC1C2)c1ccc(F)cc1 (racemic) | – | > 200 mg/kg | 4.1 mg/kg | –
28 | CCCCCCN1CC2(c3cccc(O)c3)CCCC1C2.Cl (racemic) | – | > 100 mg/kg | 17.5 mg/kg | –
29 | Cl.Oc1cccc(C23CCCC(C2)N(CC2CC2)C3)c1 (racemic) | – | > 100 mg/kg | 30 mg/kg | AD50 (Oryctolagus cuniculus [7]): 1.8 mg/kg
30 | Cl.Oc1cccc(C23CCCC(C2)N(CC2CCC2)C3)c1 (racemic) | – | > 30 mg/kg | – | Activity (Mus musculus [9]): inactive; AD50 (Oryctolagus cuniculus [7]): 3.5 mg/kg
31 | C=CCN1CC2(c3cccc(O)c3)CCCC1C2.Cl (racemic) | inactive | > 100 mg/kg | – | AD50 (Oryctolagus cuniculus [7]): 1.7 mg/kg
32 | C#CCN1CC2(c3cccc(O)c3)CCCC1C2.O=C(O)C(=O)O (racemic) | inactive | > 100 mg/kg | – | AD50 (Oryctolagus cuniculus [7]): 1.6 mg/kg
